Calls of active or inactive are those of the source. The calls are words filed in the database; no cut-off is given here.
Assays:
[1] = tested on: HeLa; experiment: Cell cycle arrest in human HeLa cells by accumulation at 2N stage at 30 nM after 24 hrs; format: functional
In short: (§1)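 HeLa cells exposed to 30 nM compound for the indicated times. DNA content measured by FACS to score 2N versus tetraploid (4N) populations.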

[2] = tested on: HeLa; experiment: Cell cycle arrest in human HeLa cells by accumulation at 4N stage at 30 nM after 24 hrs; format: functional; in short: as §1
[3] = molecular target: T1, Ornithine aminotransferase, mitochondrial (Homo sapiens) (UniProt P04181); experiment: Binding affinity to ornithine delta-amino transferase in human HeLa cells by silver stained SDS/PAGE method; format: cell-based
T1 sequence (whole entry): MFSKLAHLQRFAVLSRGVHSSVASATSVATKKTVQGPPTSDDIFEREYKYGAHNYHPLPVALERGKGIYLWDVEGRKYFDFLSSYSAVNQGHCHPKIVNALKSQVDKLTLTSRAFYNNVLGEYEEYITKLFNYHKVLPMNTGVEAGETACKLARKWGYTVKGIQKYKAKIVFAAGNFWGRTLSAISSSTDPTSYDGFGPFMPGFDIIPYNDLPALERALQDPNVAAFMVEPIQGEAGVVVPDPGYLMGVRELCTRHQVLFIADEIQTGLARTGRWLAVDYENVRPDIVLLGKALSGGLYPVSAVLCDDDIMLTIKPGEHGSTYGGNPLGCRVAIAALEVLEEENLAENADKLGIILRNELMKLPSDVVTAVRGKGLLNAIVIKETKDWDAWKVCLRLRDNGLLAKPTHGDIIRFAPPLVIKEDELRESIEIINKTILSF
In short: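 HeLa nuclear extract, dialysed into buffer B (20 mM Hepes-KOH pH 7.5, 10 mM KCl, 1.5 mM MgCl₂, EDTA, EGTA, DTT, PMSF, plus 150 mM NaCl) with 0.1% Nonidet P-40. Extract fractionated on Hitrap Q anion exchange; fractions incubated overnight at 4°C with biotinylated probe precoupled to avidin agarose. Bound proteins resolved by silver-stained SDS/PAGE; specific ~50 kDa bands identified by mass spectrometry.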

[4] = Binding affinity to tubulin
[5] = molecular target: T2, Ornithine aminotransferase, mitochondrial (Mus musculus) (UniProt P29758); experiment: Inhibition of ornithine delta-amino transferase activity in mouse liver mitochondria
T2 sequence (whole entry): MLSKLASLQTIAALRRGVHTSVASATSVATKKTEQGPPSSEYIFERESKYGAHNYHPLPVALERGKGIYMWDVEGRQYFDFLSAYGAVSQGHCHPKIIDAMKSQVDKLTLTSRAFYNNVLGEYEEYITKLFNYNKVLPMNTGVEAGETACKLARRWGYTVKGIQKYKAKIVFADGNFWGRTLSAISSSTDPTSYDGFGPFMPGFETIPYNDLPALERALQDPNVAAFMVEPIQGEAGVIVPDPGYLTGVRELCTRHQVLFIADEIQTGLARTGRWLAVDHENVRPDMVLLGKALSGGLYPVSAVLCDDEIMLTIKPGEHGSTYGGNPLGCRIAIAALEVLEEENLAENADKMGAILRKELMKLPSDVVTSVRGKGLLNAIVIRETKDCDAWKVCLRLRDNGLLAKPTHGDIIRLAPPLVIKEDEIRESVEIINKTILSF
In short: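 Crude OAT prepared from mouse liver. Enzyme added last with a compound dilution series; shaken at 37°C for 20 min. Δ¹-pyrroline-5-carboxylate detected by reaction with o-aminobenzaldehyde; absorbance read at 443.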

[6] = tested on: Ornithine aminotransferase, mitochondrial (Xenopus laevis); experiment: Binding affinity to ornithine delta-amino transferase in RanGTP L43E mutant pre-treated Xenopus egg extracts; conditions: egg extract
[7] = tested on: Xenopus; experiment: Effect on RanGTP L43E mutant-stimulated microtubule aster formations in Xenopus egg extract
[8] = tested on: HeLa; experiment: Antimitotic activity in human HeLa cells; format: functional, cell-based
[9] = tested on: U2OS; experiment: Cell cycle arrest in human U2OS cells assessed as abnormal spindle structure formation at 30 nM after 16 hrs; format: functional, cell-based
[10] = tested on: HeLa; experiment: Cell cycle arrest in human HeLa cells assessed as phosphorylated histone H3 level at 30 nM after 24 hrs; format: functional, cell-based
In short: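 HeLa cells dosed with 30 nM compound for a time course. Cell extracts immunoblotted for phosphorylated histone H3 as mitotic marker, with actin as loading reference.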

[11] = tested on: HeLa; experiment: Cell cycle arrest in human HeLa cells assessed as abnormal spindle structure formation at 30 nM after 24 hrs; format: functional, cell-based
In short: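 HeLa cells grown 24 h with or without 30 nM compound, then fixed in 4% formaldehyde. Stained with anti-α-tubulin monoclonal (1:1,000) and DAPI; spindle and nuclear morphology imaged by confocal microscopy. Abnormal mono-/multipolar spindles and multinucleate cells counted as a percentage of cells.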

Structure (SMILES) | Activity [3] | Activity [4] | Activity [5] | also measured
[H][C@]12Nc3c4cccc3[C@]13C1=C(N=C(O1)[C@H](C(C)C)NC(=O)[C@@H](NC(=O)[C@@H](O)C(C)C)Cc1ccc(c3c1)O2)c1nc(Cl)c(o1)-c1c(Cl)[nH]c2cccc-4c12 [DIAZONAMIDE A] | – | – | – | Activity [1]: 6.9%; Activity [2]: 85.69%
CC(C)[C@H](O)C(=O)N[C@H]1Cc2ccc3c(c2)[C@]24C5=C(N=C(O5)[C@H](C(C)C)NC1=O)c1nc(Cl)c(o1)-c1c(Cl)[nH]c5cccc(c15)-c1cccc2c1O[C@@H]4O3 | – | – | inactive | –
C#CC(N)CCC(=O)O (stereo unspecified) | – | – | Active | –
CC(C)[C@H](O)C(=O)N[C@H]1Cc2ccc3c(c2)[C@]24C5=C(N=C(O5)[C@H](C(C)C)NC1=O)c1nc(Cl)c(o1)-c1c(Cl)[nH]c5cccc(c15)-c1cccc2c1N[C@@H]4O3 | – | – | inactive | Activity [9]: Active; Activity [10]: Active; Activity [11]: Active

Second part, led by results:

Activity [3] | Activity [4] | Structure (SMILES) | Activity [5] | also measured
inactive | inactive | CC(CCCCNC(=O)CCCC[C@@H]1SC[C@@H]2NC(=O)N[C@@H]21)[C@H](O)C(=O)N[C@H]1Cc2ccc3c(c2)[C@]2(C4=C(c5nc(Cl)c(-c6c(Cl)[nH]c7ccccc67)o5)N=C(O4)[C@H](C(C)C)NC1=O)c1ccccc1O[C@@H]2O3 (stereo partly specified) | – | –
Active | inactive | CC(CCCCNC(=O)CCCC[C@@H]1SC[C@@H]2NC(=O)N[C@@H]21)[C@H](O)C(=O)N[C@H]1Cc2ccc3c(c2)[C@]24C5=C(N=C(O5)[C@H](C(C)C)NC1=O)c1nc(Cl)c(o1)-c1c(Cl)[nH]c5cccc(c15)-c1cccc2c1O[C@@H]4O3 (stereo partly specified) | inactive | Activity [6]: inactive; Activity [7]: Active; Activity [8]: Active
